ChEMBL document CHEMBL3792328, “Diketopiperazines from Costa Rican endolichenic fungus Colpoma sp. CR1465A” (2016)

Assays:
Format in all cases: functional
[1] = system: Escherichia coli; assay: Antibacterial activity against Escherichia coli ATCC 25922 after 12 hrs by broth-dilution method; settings: ATCC 25922, 12 h
Procedure, shortened: (§1)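 Standardized ATCC strains were tested in triplicate by broth dilution. The panel comprised Gram-negative E. coli, Gram-positive B. subtilis and S. aureus, and the yeasts S. cerevisiae and C. albicans. Minimum inhibitory concentration was determined for the growth-inhibition lines. Minimum fungicidal concentration was determined for the fungicidal yeast lines.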

[2] = system: Bacillus spizizenii; assay: Antibacterial activity against Bacillus subtilis ATCC 6633 after 12 hrs by broth-dilution method; settings: ATCC 6633, 12 h; procedure, shortened: as §1
[3] = system: Staphylococcus aureus; assay: Antibacterial activity against Staphylococcus aureus BAA-2313 after 12 hrs by broth-dilution method; settings: BAA-2313, 12 h; procedure, shortened: as §1
[4] = system: Saccharomyces cerevisiae; assay: Antifungal activity against Saccharomyces cerevisiae ATCC 9763 after 12 hrs by broth-dilution method; settings: ATCC 9763, 12 h; procedure, shortened: as §1
[5] = system: Candida albicans; assay: Antifungal activity against Candida albicans ATCC 10231 after 12 hrs by broth-dilution method; settings: ATCC 10231, 12 h; procedure, shortened: as §1
[6] = system: Saccharomyces cerevisiae; assay: Fungicidal activity against Saccharomyces cerevisiae ATCC 9763 after 48 hrs by broth-dilution method; settings: ATCC 9763, 48 h, read-out: MFC99.9; procedure, shortened: as §1
[7] = system: Candida albicans; assay: Fungicidal activity against Candida albicans ATCC 10231 after 48 hrs by broth-dilution method; settings: ATCC 10231, 48 h, read-out: MFC99.9; procedure, shortened: as §1

| Compound | MIC [1] [µg/mL] | MIC [2] [µg/mL] | MIC [3] [µg/mL] | MIC [4] [µg/mL] | MIC [5] [µg/mL] | MFC [6] [µg/mL] | MFC [7] [µg/mL] |
| --- | --- | --- | --- | --- | --- | --- | --- |
| O=C1[C@@H]2CCCN2C(=O)[C@H]2C[C@H](O)CN12 | > 200 | > 200 | > 200 | > 200 | > 200 | > 200 | > 200 |
| C[C@H]1NC(=O)[C@@H]2CCCN2C1=O | > 200 | > 200 | > 200 | > 200 | > 200 | > 200 | > 200 |
| O=C(O)CC[C@H]1NC(=O)[C@H]2CCCN2C1=O | > 200 | > 200 | > 200 | > 200 | > 200 | > 200 | > 200 |
| C[C@@H](O)[C@H]1NC(=O)[C@@H]2CCCN2C1=O | > 200 | > 200 | > 200 | > 200 | > 200 | > 200 | > 200 |

The next lines start with results.

| MIC [1] [µg/mL] | MIC [2] [µg/mL] | MIC [3] [µg/mL] | MIC [4] [µg/mL] | MIC [5] [µg/mL] | Compound | MFC [6] [µg/mL] | MFC [7] [µg/mL] |
| --- | --- | --- | --- | --- | --- | --- | --- |
| > 200 | > 200 | > 200 | > 200 | > 200 | C[C@@H]1NC(=O)[C@@H]2CCCN2C1=O | > 200 | > 200 |
| > 200 | > 200 | > 200 | > 200 | > 200 | O=C(O)C[C@@H]1NC(=O)[C@@H]2CCCN2C1=O | > 200 | > 200 |
| > 200 | > 200 | > 200 | > 200 | > 200 | O=C1NCC(=O)N2CCC[C@H]12 | > 200 | > 200 |
| > 200 | > 200 | > 200 | > 200 | > 200 | O=C(O)CC[C@H]1NC(=O)[C@@H]2CCCN2C1=O | > 200 | > 200 |
